# Data: ChEMBL document CHEMBL1914305, “Synthesis and structure-activity evaluation of isatin-β-thiosemicarbazones with improved selective activity toward multidrug-resistant cells expressing P-glycoprotein” (J Med Chem, 2011)
# Active and inactive are the calls of the source. The calls are words filed in the database; no cut-off is given here.
# Assays:
# [1] = Aqueous solubility of the compound; assay type: physicochemical; conditions: buffer
# LLC-PK1 [2] = test: Cytotoxicity against pig LLC-PK1 cells after 72 hrs by MTT assay; assay type: cell-based; conditions: Sus scrofa, LLC-PK1, 72 h
# How it was run: (§1)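 LLC-PK1 empty-vector lines grown in M199 with 10% FBS; transfected lines also in 0.5 mg/mL G418. MTT assay: 4000 cells/well for 24 h, then serially diluted drug for 72 h at 37 °C, 5% CO2. MTT 4 h, acidified ethanol, A570 minus 690 nm. IC50 is 50% of untreated absorbance. Triplicate wells, three experiments.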
# LLC-PK1 [3] = test: Cytotoxicity against pig LLC-PK1 cells transfected with empty vector after 72 hrs by MTT assay; assay type: cell-based; conditions: Sus scrofa, LLC-PK1, 72 h; how it was run: as §1
# NCI/ADR-RES = test: Cytotoxicity against adriamycin-selected human NCI/ADR-RES cells after 72 hrs by MTT assay; assay type: functional, cell-based
# How it was run: (§2)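 Lines grown in RPMI with 10% FBS and 2 mM L-glutamine. MTT assay: 4000 cells/well attached 24 h before serially diluted drug, then 72 h exposure at 37 °C, 5% CO2. MTT in IMDM 4 h, lysis in acidified ethanol 15 min, absorbance 570 nm minus 690 nm. IC50 is the concentration halving untreated absorbance. Three independent experiments, each in triplicate.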
# CHO [4] = test: Cytotoxicity against CHO cells after 72 hrs by MTT assay; assay type: cell-based; conditions: Cricetulus griseus
# How it was run: (§3)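 CHO and colchicine-selected C5 cells kept in AlphaMEM with 10% FBS. MTT assay: 4000 cells/well settled 24 h, then serially diluted drug added. Incubated 72 h at 37 °C, 5% CO2. MTT in IMDM for 4 h, then acidified ethanol lysis for 15 min. Read A570, background-corrected at 690 nm. IC50 is the concentration giving 50% of untreated absorbance. Three experiments, each in triplicate.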
# SW-620 [5] = test: Cytotoxicity against human SW620 cells after 72 hrs by MTT assay; assay type: functional, cell-based; conditions: SW-620, 72 h; how it was run: as §2
# NIH3T3 [6] = test: Cytotoxicity against mouse NIH/3T3 cells selected at 30 ug/ml vincristine after 72 hrs by MTT assay; assay type: functional, cell-based; conditions: NIH3T3, 72 h, in the assay text read “30 ng/ml” for “30 ug/ml”
# How it was run: (§4)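 Grown in DMEM with 10% FBS. MTT assay: 4000 cells/well, 24 h settling, serial dilutions of drug, 72 h at 37 °C in 5% CO2. MTT in IMDM 4 h, then acidified ethanol 15 min, A570 with 690 nm background. IC50 is the concentration reducing absorbance to 50% of untreated control. Three experiments in triplicate. KB-V1-R comes from KB-V1 grown long-term drug-free.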
# [7] = Cytotoxicity against human Ew36 cells selected at 120 ng/mL vincristine after 72 hrs by MTT assay; assay type: functional, cell-based; conditions: Ew36, 72 h; how it was run: as §2
# [8] = Cytotoxicity against P-gp-negative human KB-3-1 cells after 72 hrs by MTT assay in presence of 100 nM DCPQ; conditions: KB 3-1, 72 h
# MDA-MB-231 [9] = test: Cytotoxicity against human MDA-MB-231 cells after 72 hrs by MTT assay; assay type: functional, cell-based; conditions: MDA-MB-231, 72 h; how it was run: as §2
# [10] = Selectivity ratio of IC50 for pig LLC-PK1 cells transfected with empty vector to IC50 for pig LLC-PK1 cells; assay type: ADME, cell-based, Sus scrofa; conditions: read-out: Ratio IC50
# How it was run: (§5)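 Selectivity ratio: IC50 in the parental or empty-vector cells divided by IC50 in the P-gp-expressing cells (KB-V1, or ABCB1-transfected LLC-PK1). MTT assay: 4000 cells/well established for 24 h, then 72 h exposure to serially diluted drug at 37 °C, 5% CO2. MTT for 4 h, acidified ethanol lysis, A570 corrected at A690. IC50 is the concentration giving 50% of untreated absorbance, from at least three experiments.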
# HEK293 [11] = test: Cytotoxicity against human HEK293 cells transfected with plasmid expressing MDR1 after 72 hrs by MTT assay; assay type: functional, cell-based; conditions: HEK293, 72 h
# How it was run: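 ABCB1-transfected HEK293 grown in DMEM with 10% FBS and 1 mg/mL G418. MTT assay: 4000 cells/well for 24 h, serial drug dilutions, 72 h at 37 °C, 5% CO2. MTT 4 h, acidified ethanol lysis, A570 corrected at 690 nm. IC50 at 50% of untreated absorbance. Three experiments in triplicate.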
# MDA-MB-231 [12] = test: Cytotoxicity against human MDA-MB-231 cells selected at 100 ug/ml vinblastine after 72 hrs by MTT assay; assay type: functional, cell-based; conditions: MDA-MB-231, 72 h, in the assay text read “100 ng/ml” for “100 ug/ml”; how it was run: as §2
# NIH3T3 [13] = test: Cytotoxicity against mouse NIH/3T3 cells selected at 1 ug/mL colchicine after 72 hrs by MTT assay; assay type: functional, cell-based; conditions: NIH3T3, 72 h; how it was run: as §4
# [14] = Cytotoxicity against human ZR-75B cells after 72 hrs by MTT assay; assay type: functional, cell-based; how it was run: as §2
# NIH3T3 [15] = test: Cytotoxicity against 2.4 ug/mL vincristine selected mouse NIH/3T3 cells transfected with P-gp Ser to Asp phosphorylation mutant after 72 hrs by MTT assay; assay type: functional, cell-based; conditions: NIH3T3, 72 h; how it was run: as §4
# SW-620 [16] = test: Cytotoxicity against human SW620 cells selected at 20 ng/mL adriamycin after 72 hrs by MTT assay; assay type: functional, cell-based; conditions: SW-620, 72 h; how it was run: as §2
# NIH3T3 [17] = test: Cytotoxicity against mouse NIH/3T3 cells after 72 hrs by MTT assay; assay type: cell-based; conditions: NIH3T3, 72 h; how it was run: as §4
# [18] = Cytotoxicity against P-gp-negative human KB-3-1 cells after 72 hrs by MTT assay in presence of 10 uM CsA; assay type: functional, cell-based; conditions: KB 3-1, 72 h
# How it was run: (§6)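 KB-3-1 and KB-V1 cells in DMEM. Test drug co-administered with a P-gp inhibitor at: verapamil 1 uM, CsA 10 uM, DCPQ 100 nM, TQR 100 nM. MTT assay after 72 h at 37 °C: 4000 cells/well, MTT 4 h, acidified ethanol, A570 corrected at 690 nm. IC50 ± SD at 50% of untreated absorbance. Three experiments in triplicate.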
# [19] = Cytotoxicity against human MES-SA cells after 72 hrs by MTT assay; assay type: functional, cell-based
# How it was run: (§7)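 MES-SA and MES-SA/Dx5 lines kept in McCoy's 5A with 10% FBS. MTT assay: seeded at 4000 cells/well for 24 h, serial drug dilutions, 72 h at 37 °C and 5% CO2. MTT 4 h, acidified ethanol lysis, A570 corrected at 690 nm. IC50 is 50% absorbance versus untreated wells. Three separate experiments in triplicate.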
# [20] = Cytotoxicity against P-gp expressing human KBV1 cells after 72 hrs by MTT assay in presence of 1 uM verapamil; assay type: functional, cell-based; conditions: KB-V1, 72 h; how it was run: as §6
# [21] = Cytotoxicity against P-gp expressing human KBV1 cells after 72 hrs by MTT assay in presence of 10 uM CsA; assay type: functional, cell-based; conditions: KB-V1, 72 h; how it was run: as §6
# [22] = Cytotoxicity against P-gp expressing human KBV1 cells after 72 hrs by MTT assay in presence of 100 uM DCPQ; conditions: KB-V1, 72 h
# [23] = Cytotoxicity against P-gp-negative human KB-3-1 cells after 72 hrs by MTT assay in presence of 100 nM TQR; conditions: KB 3-1, 72 h
# NIH3T3 [24] = test: Cytotoxicity against mouse NIH/3T3 cells transfected with wild-type P-gp G185 after 72 hrs by MTT assay; assay type: functional, cell-based; conditions: NIH3T3, 72 h; how it was run: as §4
# [25] = Cytotoxicity against doxorubicin-selected human ZR-75B cells after 72 hrs by MTT assay; assay type: functional, cell-based; how it was run: as §2
# HEK293 [26] = test: Cytotoxicity against human HEK293 cells after 72 hrs by MTT assay; assay type: functional, cell-based; conditions: HEK293, 72 h; how it was run: as §4
# NIH3T3 [27] = test: Cytotoxicity against mouse NIH/3T3 cells transfected with wild type p-glycoprotein ABCB1 selected at 600 ug/ml vincristine after 72 hrs by MTT assay; assay type: functional, cell-based; conditions: NIH3T3, 72 h, in the assay text read “600 ng/ml” for “600 ug/ml”; how it was run: as §4
# [28] = Cytotoxicity against P-gp-negative human KB-3-1 cells after 72 hrs by MTT assay in presence of 1 uM verapamil; assay type: functional, cell-based; conditions: KB 3-1, 72 h; how it was run: as §6
# [29] = Cytotoxicity against P-gp expressing human KBV1 cells after 72 hrs by MTT assay in presence of 100 nM TQR; conditions: KB-V1, 72 h
# OVCAR-8 = test: Cytotoxicity against human OVCAR8 cells after 72 hrs by MTT assay; assay type: functional, cell-based; conditions: OVCAR-8, 72 h; how it was run: as §2
# CHO [30] = test: Cytotoxicity against CHO cells selected at 1 ug/mL colchicine after 72 hrs by MTT assay; assay type: functional, cell-based; conditions: Cricetulus griseus; how it was run: as §3
# [31] = Cytotoxicity against adriamycin-selected human MES-SA cells after 72 hrs by MTT assay; assay type: functional, cell-based; how it was run: as §7
# [32] = Cytotoxicity against human Ew36 cells after 72 hrs by MTT assay; assay type: functional, cell-based; conditions: Ew36, 72 h; how it was run: as §2
# [33] = Cytotoxicity against vinblastine-selected human KBV1 cells after 72 hrs by MTT assay; assay type: functional, cell-based; conditions: KB-V1, 72 h; how it was run: as §4
# [34] = Selectivity ratio of IC50 for human KB-3-1 cells to IC50 for human KBV1 cells selected at 1 ug/mL vinblastine; assay type: functional; how it was run: as §5
# KB-V1 = test: Cytotoxicity against P-gp expressing human KBV1 cells after 72 hrs by MTT assay in presence of 4 uM P-gp substrate Rh123; assay type: functional, cell-based
# NCI-H460 [35] = test: Cytotoxicity against ABCG2-expressing human H460 cells at 10 uM after 72 hrs by MTT assay; assay type: functional, cell-based
# NCI-H460 [36] = test: Cytotoxicity against ABCG2-expressing human H460 cells at 10 to 20 uM after 72 hrs by MTT assay in presence of ABCG2 substrate 5 uM mitoxantrone; assay type: functional, cell-based
# [37] = Cytotoxicity against human KB-3-1 cells after 72 hrs by MTT assay; assay type: functional, cell-based; conditions: KB 3-1, 72 h
# How it was run: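 Grown in DMEM with 10% FBS. MTT assay: 4000 cells/well, 24 h settling, serial dilutions of drug, 72 h at 37 °C in 5% CO2. MTT in IMDM 4 h, then acidified ethanol 15 min, A570 with 690 nm background. Three experiments in triplicate. KB-V1-R comes from KB-V1 grown long-term drug-free.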
# [38] = Cytotoxicity against P-gp expressing human KBV1 revertant cells after 72 hrs by MTT assay; assay type: functional, cell-based; conditions: KB-V1, 72 h, in the assay text read “P-gp-negative” for “P-gp expressing”; how it was run: as §4
structure (smiles),measurement,setting,value
COc1ccc(NC(=S)NNC2=c3ccccc3=NC2=O)cc1,solubility,[1],< 0.2 µg/mL
same,IC50,LLC-PK1 [2],3.99 µM
same,IC50,LLC-PK1 [3],36.8 µM
same,IC50,NCI/ADR-RES,3.79 µM
same,IC50,CHO [4],3.04 µM
same,IC50,SW-620 [5],9.04 µM
same,IC50,NIH3T3 [6],4.58 µM
same,IC50,[7],0.99 µM
same,IC50,[8],12.4 µM
same,IC50,MDA-MB-231 [9],13.8 µM
same,selectivity ratio,[10],9.2
same,IC50,HEK293 [11],2.55 µM
same,IC50,MDA-MB-231 [12],4.86 µM
same,IC50,NIH3T3 [13],3.17 µM
same,IC50,[14],5.06 µM
same,IC50,NIH3T3 [15],3.14 µM
same,IC50,SW-620 [16],3.74 µM
same,IC50,NIH3T3 [17],8.12 µM
same,IC50,[18],11.4 µM
same,IC50,[19],22.4 µM
same,IC50,[20],2.23 µM
same,IC50,[21],8.33 µM
same,IC50,[22],14 µM
same,IC50,[23],12.1 µM
same,IC50,NIH3T3 [24],1.06 µM
same,IC50,[25],1.21 µM
same,IC50,HEK293 [26],6.23 µM
same,IC50,NIH3T3 [27],3.59 µM
same,IC50,[28],9.68 µM
same,IC50,[29],11.6 µM
same,IC50,OVCAR-8,6.69 µM
same,IC50,CHO [30],0.97 µM
same,IC50,[31],13.8 µM
same,IC50,[32],2.48 µM
CC(C)(C)c1ccc(NC(=S)N/N=C2\C(=O)Nc3ccccc32)cc1,IC50,[33],0.71 µM
same,Ratio IC50,[34],14.8
same,solubility,[1],0.8 µg/mL
same,IC50,LLC-PK1 [2],2.89 µM
same,IC50,LLC-PK1 [3],29.3 µM
same,Activity,KB-V1,Active
same,Activity,NCI-H460 [35],Active
same,selectivity ratio,[10],10.1
same,Activity,NCI-H460 [36],Active
same,IC50,[37],8.13 µM
same,IC50,[23],14.3 µM
same,IC50,[29],8.41 µM
same,IC50,[38],6.5 µM
O=C1Nc2ccccc2/C1=N/NC(=S)Nc1ccc([N+](=O)[O-])cc1,IC50,[33],2.07 µM
same,Ratio IC50,[34],8.3
same,solubility,[1],< 0.2 µg/mL
same,IC50,LLC-PK1 [2],4.46 µM
same,IC50,LLC-PK1 [3],28.4 µM
same,Activity,KB-V1,Active
same,Activity,NCI-H460 [35],Active
same,selectivity ratio,[10],6.4
same,Activity,NCI-H460 [36],Active
same,IC50,[37],15.6 µM
same,IC50,[23],10 µM
same,IC50,[29],6.35 µM
same,IC50,[38],7.21 µM
